INS-1E rescue = protection of INS-1E cells from cytokine death, primary screen, ATP luminescence, single point; INS-1E cytokine-induced death, 48 h; normalised: neutral wells 0, positive control 100; protection from cytokine-induced ATP loss, % at 10 µM; 20,000 compounds, 0.1% hits;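 active means mean replicate protection from cytokine-induced ATP loss at least 50% and at least 75% of replicates each reaching 50%; inconclusive means meets only one of the two criteria, mean or replicate share; inactive means fails both the mean and replicate share criteria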
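Assay system: INS-1E rat insulinoma cells. Amount: 8000 cells per well. Medium: phenol-red-free RPMI with 5% fetal bovine serum. Reagent: IL-1β, TNF-α and IFN-γ cytokine mix. Doses: one compound concentration, pin transfer. Schedule: 48 h co-treatment, 10 min post-lysis read. Detection: CellTiter-Glo luminescence measuring cellular ATP.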
T cruzi HTS = inhibitors of intracellular Trypanosoma cruzi, primary screen, cell-based, plate reader, single point, set 2; intracellular Trypanosoma cruzi in host cells; activity score (inhibition), % at 5.01 µM; 22,000 compounds, 4.9% hits; AID 651903, 2012; in the data active means activity score above about 55%; inconclusive means no clear call, values can overlap the other calls;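 further: parasites and compound incubated about four days before reading; 0% = median of neutral control wells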
YB-1 expr inh = inhibitors of YB-1 gene expression, primary screen, cell-based, fluorescence; 30,000 compounds, 0.37% hits; delta delta Cp (YB-1 minus CDIP) (test concentration not listed); U2OS, qRT-PCR YB-1 vs CDIP delta delta Cp, 16 h; stronger effect = higher value; zero = DMSO, each unit about twofold;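 active means delta delta Cp rounded down to an integer at or above 3, about 3 SD of DMSO wells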;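 further: higher means less YB-1 transcript or more CDIP transcript relative to DMSO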
* hit, by the source's call; ? = inconclusive; · = no result given. Many of the other results were omitted from the sample, so hits are more common in it than they were.

SMILES	INS-1E rescue	T cruzi HTS	YB-1 expr inh
Cc1ccc(S(=O)(=O)Nc2ccc3c(c2)CC(=O)N([C@@H](C)CO)C[C@@H](C)[C@@H](CN(C)Cc2ccc(C(F)(F)F)cc2)O3)cc1	-31	64*	0.21
CS(=O)(=O)N1N=C(c2ccc(Br)cc2)CC1c1cc2ccccc2nc1Cl (stereo not drawn)	·	·	-0.24
Cc1ccc(S(=O)(=O)N(C)C[C@@H]2Oc3ncc(C#Cc4ccc(C(F)(F)F)cc4)cc3C(=O)N([C@H](C)CO)C[C@@H]2C)cc1	-3	89*	-0.51
CCCCC/C=C\C/C=C\CCCCCCCC(=O)OC(CO)COP(=O)(O)OCC[N+](C)(C)C (stereo not drawn)	·	·	0.26
Cc1noc(C)c1NC(=O)N(C)C[C@H]1Oc2c(NS(=O)(=O)c3ccc(Cl)cc3)cccc2C(=O)N([C@@H](C)CO)C[C@@H]1C	14	-10	-0.082
C[C@H]1CN([C@@H](C)CO)C(=O)Cc2cc(NC(=O)Nc3ccc(C(F)(F)F)cc3)ccc2O[C@@H]1CN(C)C(=O)Nc1ccc2c(c1)OCO2	-7	-5	0.043
Cc1ccc(S(=O)(=O)N(C)C[C@@H]2Oc3ccc(NC(=O)Nc4ccc(C(F)(F)F)cc4)cc3C(=O)N([C@H](C)CO)C[C@@H]2C)cc1	-58	26	0.23
COc1ccc(S(=O)(=O)N(C)C[C@@H]2Oc3ncc(C#Cc4ccc(C(F)(F)F)cc4)cc3C(=O)N([C@H](C)CO)C[C@@H]2C)cc1	-4	82*	0.31
C[C@@H]1CN([C@H](C)CO)C(=O)c2cccc(NC(=O)Nc3ccc(F)cc3)c2O[C@H]1CN(C)Cc1ccc(C(=O)Nc2ccccc2N)cc1	7	78*	-0.63
COCc1cc(=O)[nH]c(SCC(=O)C(C)(C)C)n1	·	·	-0.32
S=c1[nH]n(-c2ccc(Cl)cc2)c(=S)s1	·	·	5*
COc1cccc(S(=O)(=O)N(C)C[C@@H]2Oc3ncc(-c4cccc(F)c4)cc3C(=O)N([C@H](C)CO)C[C@@H]2C)c1	·	30	0.22
C[C@@H]1CN([C@H](C)CO)C(=O)Cc2cc(NS(=O)(=O)c3cccs3)ccc2O[C@@H]1CN(C)Cc1ccc(-c2ccccc2)cc1	-14	44	0.34
C[C@@H]1CCCCO[C@@H](CN(C)S(=O)(=O)c2ccc(Cl)cc2)[C@@H](C)CN([C@H](C)CO)C(=O)c2cc(NS(=O)(=O)c3ccc(Cl)cc3)ccc2O1	-15	59*	-0.85
COc1ccc(CN(C)C[C@@H]2Oc3c(NC(=O)c4nc5ccccc5s4)cccc3C(=O)N([C@@H](C)CO)C[C@H]2C)cc1	-15	47	0.13
C[C@@H]1CN([C@H](C)CO)C(=O)c2cccc(NC(=O)Nc3ccc(F)cc3)c2O[C@H]1CN(C)Cc1ccc(Cl)c(Cl)c1	-8	35	-0.078
CCCc1c(C(=O)OCC)c(C(=O)OCC)c2c(-c3ccccc3)nc(N3CCOCC3)nn12	·	·	3.2*
COc1cccc2sc(NC(=O)c3ccc(S(=O)(=O)N4CCCC(C)C4)cc3)nc12 (stereo not drawn)	·	·	-0.021
O=C(CCCCC(=O)N/N=C\c1ccc2c(c1)Cc1ccccc1-2)NO	94*	17	0.32
C[C@H]1CN([C@@H](C)CO)C(=O)c2cc(NC(=O)Nc3ccccc3)ccc2O[C@H]1CN(C)Cc1ccc2c(c1)OCO2	·	52*	-0.45
[N-]=[N+]=NCc1ccccc1C[C@@]1(C(=O)NCC(O)CO)N=C(c2ccc(OCCCO)cc2)O[C@@H]1c1ccccc1 (stereo partly drawn)	·	·	9.1*
Cc1ccc(S(=O)(=O)N(C)C[C@H]2Oc3ccc(NC(=O)Nc4ccc(C(F)(F)F)cc4)cc3CC(=O)N([C@@H](C)CO)C[C@@H]2C)cc1	-5	2	-0.48
C[C@@H]1CN([C@@H](C)CO)C(=O)c2cccc(NS(=O)(=O)c3ccc(Cl)cc3)c2O[C@@H]1CN(C)Cc1ccc(-c2ccccc2)cc1	-73	63*	-0.89
C[C@@H]1CN([C@H](C)CO)C(=O)c2cccc(NC(=O)NC3CCCCC3)c2O[C@@H]1CN(C)Cc1ccc(C(F)(F)F)cc1	-27	23	-0.092
Cc1noc(C)c1S(=O)(=O)Nc1ccc2c(c1)C(=O)N([C@@H](C)CO)C[C@@H](C)[C@H](CN(C)Cc1ccc(C(F)(F)F)cc1)O2	-18	28	-0.4
CS(=O)c1sc(C(=O)OCc2ccccc2)c2c1C(=O)CC(C)(C)C2 (stereo not drawn)	·	·	-0.14
